Reference: the RNAGym collection of RNA variant scans (doi:10.1126/science.aae0568)
Fewer inactive variants are shown than the library holds.

B1: tRNA (parent)
chain: GUUCCGUUGGCGUAAUGGUAACGCGUCUCCCUCCUAAGGAGAAGACUGCGGGUUCGAGUCCCGUACGGAACG

Variants of: B1
Assay: yeast fitness relative to wild type (ratio to wild type); higher = fitter; tRNA-Arg(CCU), competitive growth, 37 C, YPD
Outline: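 Variants of the tRNA-Arg(CCU) gene, chemically synthesised with a 3% per-site mutation rate at 69 sites, were placed at the native genomic locus in Saccharomyces cerevisiae. The pooled strains were competed in YPD at 37°C for 24 hours in six parallel replicates. Gene amplicons from the start population and from each end population were read by 100-nucleotide paired-end sequencing. Darwinian fitness relative to wild type came from changes in genotype frequencies; genotypes needed ≥ 100 starting reads, and estimates < 0.5 were set to 0.5.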

Row | Variant | yeast fitness
1 | GUUCCGUUGGCGUAAUGGUAACGCGUCUCCCUCCUAAGGCGAAGACUGCGGGUUCGAGUCCCGUGCGGAACG [A40C A65G] | 0.924
2 | GUUCCGUUGGCGUAAUGGUAACGCGUCUCCCUCCUAAGGCGAAGACUGCGGGUUCGAGUCCCGUCCGGAACG [A40C A65C] | 0.825
3 | GUUCCGUUGGCGUAAUGGUAACGCGUCUCCCUCCUAAGGCCAAGACUGCGGGUUCGAGUCCCGUACGGAACG [A40C G41C] | 0.56
4 | GUUCCGUUGGCGUAAUGGUAACGCGUCUCCCUCCUAAGGCAAAGACUGCGGGUUCGAGUCCCGUACGGAACG [A40C G41A] | 0.978
5 | GUUCCGUUGGCGUAAUGGUAACGCGUCUCCCUCCUAAGGCGAAGACUGCGGGUUCGAGUCCCGUUAGGAACG [A40C A65U C66A] | 0.562
6 | GUUCCGUUGGCGUAAUGGUAACGCGUCUCCCUCCUAAGGCGAAGACUGCGGGUUUGAGUGCAGUACGGAACG [A40C C55U C60G C62A] | 0.546
7 | GUUCCGUUGGCGUAAUGGUAACGCGUCUCCCUCCUAAGGCGAAGACUGCGGCUUCGAGUCCCGUACGGAACG [A40C G52C] | 0.685
8 | GUUCCGUUGGCGUAAUGGUAACGCGUCUCCCUCCUAAGGCGAAGACUGCGGGUUCGUGUGCCGUAGGGAACG [A40C A57U C60G C66G] | ≤ 0.5
9 | GUUCCGUUGGCGUAAUGGUAACGCGUCUCCCUCCUAAGGCGAAGACUGCGGGUUCGAGUCCUGUACGGAACG [A40C C62U] | 0.863
10 | GUUCCGUUGGCGUAAUGGUAACGCGUCUCCCUCCUAAGGCGAAGACUGCGGGUUCGAGUUUCGUACGGAACG [A40C C60U C61U] | ≤ 0.5
11 | GUUCCGUUGGCGUAAUGGUAACGCGUCUCCCUCCUAAGGGGAGCACUGCGGGUUCGAGUCCCGUACGGAACG [A40G A43G G44C] | ≤ 0.5
12 | GUUCCGUUGGCGUAAUGGUAACGCGUCUCCCUCCUAAGGCGAAGACUGCGAGUUCGAGUCCCAUACGGCACG [A40C G51A G63A A69C] | ≤ 0.5
13 | GUUCCGUUGGCGUAAUGGUAACGCGUCUCCCUCCUAAGGCGAAGACUGCGGGUUCGAGUCCUGCACGGAACG [A40C C62U U64C] | 0.534
14 | GUUCCGUUGGCGUAAUGGUAACGCGUCUCCCUCCUAAGGCGAAGACUGCGGGUUCGAGUUCCGUACAGAACG [A40C C60U G67A] | ≤ 0.5
15 | GUUCCGUUGGCGUAAUGGUAACGCGUCUCCCUCCUAAGGGGAAGGCUGCGGGAUCGAGUCCCGUACGGAACG [A40G A45G U53A] | ≤ 0.5
16 | GUUCCGUUGGCGUAAUGGUAACGCGUCUCCCUCCUAAGGCGAAGAGUGCGCGUUCGCGUCCCGUUCGGACCG [A40C C46G G51C A57C A65U A70C] | 0.555
17 | GUUCCGUUGGCGUAAUGGUAACGCGUCUCCCUCCUAAGGCGAAGACAGCGGGUUCGAGUCCCGUACGGAACG [A40C U47A] | 0.636
18 | GUUCCGUUGGCGUAAUGGUAACGCGUCUCCCUCCUAAGGCGAAGGCUGCGGGUUCGAGACCCGUACGGAACG [A40C A45G U59A] | 0.573
19 | GUUCCGUUGGCGUAAUGGUAACGCGUCUCCCUCCUAAGGCGAAGACUGGGGGUUCGAGUGCCGUACGGAACG [A40C C49G C60G] | 0.532

Row | Variant | yeast fitness
20 | GUUCCGUUGGCGUAAUGGUAACGCGUCUCCCUCCUAAGGGGAAGGCUGCGGAUUCGAGUCCCGUACGGAACG [A40G A45G G52A] | ≤ 0.5
21 | GUUCCGUUGGCGUAAUGGUAACGCGUCUCCCUCCUAAGGCGAAGACUGCGGGUUCGAGUCCCGUACUCAACG [A40C G67U G68C] | 0.585
22 | GUUCCGUUGGCGUAAUGGUAACGCGUCUCCCUCCUAAGGCGAAGACUGCGGGUUCGAGUCCCGUACGGACCG [A40C A70C] | 0.94
23 | GUUCCGUUGGCGUAAUGGUAACGCGUCUCCCUCCUAAGGCGAAGACUGCGGGUUCGAGUCCCGUACGGAGCG [A40C A70G] | 0.979
24 | GUUCCGUUGGCGUAAUGGUAACGCGUCUCCCUCCUAAGGCCAAGACUGCGGGUUCGAGUCCCGUACCGAACG [A40C G41C G67C] | ≤ 0.5
25 | GUUCCGUUGGCGUAAUGGUAACGCGUCUCCCUCCUAAGGCGAAGACUGCGGGCUCGAGUCCCGUACGGAACG [A40C U53C] | 0.828
26 | GUUCCGUUGGCGUAAUGGUAACGCGUCUCCCUCCUAAGGCGAAGACUGCGGGAUCGAGUCCCGUACGGAACG [A40C U53A] | 0.599
27 | GUUCCGUUGGCGUAAUGGUAACGCGUCUCCCUCCUAAGGGGAGCACUGCGGGUUCGAGUCCCGUAUGGAACG [A40G A43G G44C C66U] | ≤ 0.5
28 | GUUCCGUUGGCGUAAUGGUAACGCGUCUCCCUCCUAAGGCGAAGACUGCAGGUUCGAGUCCUGUACGGAACG [A40C G50A C62U] | 0.543
29 | GUUCCGUUGGCGUAAUGGUAACGCGUCUCCCUCCUAAGGGGAAGACUGCGGGUUCGUGUUCCGUACGGAGCG [A40G A57U C60U A70G] | 0.624
30 | GUUCCGUUGGCGUAAUGGUAACGCGUCUCCCUCCUAAGGCGAAGACUGCGGGUUCGAGUCACGUUCGGAACG [A40C C61A A65U] | 0.625
31 | GUUCCGUUGGCGUAAUGGUAACGCGUCUCCCUCCUAAGGCGAAGAUUGCGGGUUCGAGUCCCGUACGGAACG [A40C C46U] | 0.875
32 | GUUCCGUUGGCGUAAUGGUAACGCGUCUCCCUCCUAAGGCGAAGAAUGCGGGUUCGAGUCCCGUACGGAACG [A40C C46A] | 0.994
33 | GUUCCGUUGGCGUAAUGGUAACGCGUCUCCCUCCUAAGGCGAAGACUGCGAGUACGAGUCCCGUACGGAACG [A40C G51A U54A] | ≤ 0.5
34 | GUUCCGUUGGCGUAAUGGUAACGCGUCUCCCUCCUAAGGGGAAGACUGCGGGUUCGAGUCCCGUACGGAGCG [A40G A70G] | 1.09
35 | GUUCCGUUGGCGUAAUGGUAACGCGUCUCCCUCCUAAGGGGAGGACUGCGGGUUCGAGUCCGGUACGGAACG [A40G A43G C62G] | ≤ 0.5
36 | GUUCCGUUGGCGUAAUGGUAACGCGUCUCCCUCCUAAGGCGAACACUGCGGGUUGGAGUCCCGUACGGAACG [A40C G44C C55G] | ≤ 0.5
37 | GUUCCGUUGGCGUAAUGGUAACGCGUCUCCCUCCUAAGGCGAAGACUGCGGGUUCCAGUCCCGUAGGGAACG [A40C G56C C66G] | ≤ 0.5
38 | GUUCCGUUGGCGUAAUGGUAACGCGUCUCCCUCCUAAGGCGAAGACUGCGGGUUCGACUCCCGUACGGAACG [A40C G58C] | 0.922
